The text below walks through data of paper PMC8251575 (Diabetes, Obesity & Metabolism, 2021).

The test system of series [1] is subjects with type 2 diabetes. In words: Safety: treatment-emergent adverse events and hypoglycaemic episodes. It is filed as in vivo, human. The settings on record: during oral semaglutide treatment. In outline:
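This was a 12-week crossover versus placebo in adults aged 18–75 with type 2 diabetes (HbA1c 6.0%–9.0%, BMI 20–38 kg/m²), with a 5–9-week wash-out between periods. Treatment-emergent AEs and hypoglycaemic episodes were counted from first dose to end of follow-up. Hypoglycaemia was defined as plasma glucose ≤3.9 mmol/L, or >3.9 mmol/L with symptoms. The population was the safety analysis set: all subjects given at least one dose.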

Series [2] can be described thus: Oral semaglutide pharmacokinetics in plasma. Conditions: median (min, max). It is filed as in vivo, human. Summed up: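 Adults with type 2 diabetes on diet/exercise and/or metformin took once-daily oral tablets in a crossover trial: 3 mg weeks 0–4, 7 mg weeks 4–8, 14 mg weeks 8–12. Plasma was sampled at weeks 4, 8 and 12 after the last dose of each strength.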

With `CC[C@H](C)[C@H](NC(=O)[C@H](Cc1ccccc1)NC(=O)[C@H](CCC(=O)O)NC(=O)[C@H](CCCCNC(=O)COCCOCCNC(=O)COCCOCCNC(=O)CC[C@H](NC(=O)CCCCCCCCCCCCCCCCC(=O)O)C(=O)O)NC(=O)[C@H](C)NC(=O)[C@H](C)NC(=O)[C@H](CCC(N)=O)NC(=O)CNC(=O)[C@H](CCC(=O)O)NC(=O)[C@H](CC(C)C)NC(=O)[C@H](Cc1ccc(O)cc1)NC(=O)[C@H](CO)NC(=O)[C@H](CO)NC(=O)[C@@H](NC(=O)[C@H](CC(=O)O)NC(=O)[C@H](CO)NC(=O)[C@@H](NC(=O)[C@H](Cc1ccccc1)NC(=O)[C@@H](NC(=O)CNC(=O)[C@H](CCC(=O)O)NC(=O)C(C)(C)NC(=O)[C@@H](N)Cc1cnc[nH]1)[C@@H](C)O)[C@@H](C)O)C(C)C)C(=O)N[C@@H](C)C(=O)N[C@@H](Cc1c[nH]c2ccccc12)C(=O)N[C@@H](CC(C)C)C(=O)N[C@H](C(=O)N[C@@H](CCCNC(=N)N)C(=O)NCC(=O)N[C@@H](CCCNC(=N)N)C(=O)NCC(=O)O)C(C)C` [Oral semaglutide], the “Deaths, n (subjects)” value in series [1] (N = 15) was “no deaths”. For the same compound, the “Any AE, % of subjects” value in series [1] (safety analysis set N = 15) came to 93.3%. Besides, the Semaglutide tmax in series [2] (3 mg once daily, week 4, n = 15) is given as 1 h; in series [2] (7 mg once daily, week 8, n = 13) it was 1 h; in series [2] (14 mg once daily, week 12, n = 13), 1 h.
